pEC50: −log10 of the molar value.
Tests used:
Assay type in all cases: functional
NCI/ADR-RES = assay: In vitro cytotoxicity against human MCF-7/Adr breast cancer cell line; settings: read-out: ED50 (the source's name)
Summary of the method: (§1)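 About 2000 cells/well plated in Dulbecco's MEM/F12 with 10% fetal calf serum. At 24 h the medium was replaced with fresh medium holding varying compound concentrations. After 72 h, proliferation was read by sulforhodamine B staining. ED50 is the concentration reducing cell proliferation by 50%.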

[1] = target: Tubulin alpha chain (Sus scrofa) (UniProt P02550); assay: In vitro effective concentration required to reduce the amount of microtubules assembly by tubulin assay
Summary of the method: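 Tubulin at 1.5 mg/mL was incubated with varying compound concentrations for 15 min at 37 °C in PEM buffer, pH 6.9 (0.1 M PIPES, 1 mM EGTA, 1 mM MgSO4), with 0.5 mM GTP and 8% DMSO. Microtubules were pelleted by centrifugation for 4 min at 37 °C and 50 000 rpm. Supernatant protein was measured by Bradford, and pellet protein derived from it. ED50 is the concentration reducing microtubules by 50%.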

MCF7 = assay: In vitro cytotoxicity against human MCF-7 cell line; settings: read-out: ED50 (the source's name); summary of the method: as §1
KB = assay: In vitro cytotoxicity against human KB cancer cell line; settings: read-out: ED50 (the source's name)
CCRF-CEM = assay: In vitro cytotoxicity against human CEM cell line; settings: read-out: ED50 (the source's name)

Sequence of Tubulin alpha chain (Sus scrofa) (P02550 whole entry, looked up): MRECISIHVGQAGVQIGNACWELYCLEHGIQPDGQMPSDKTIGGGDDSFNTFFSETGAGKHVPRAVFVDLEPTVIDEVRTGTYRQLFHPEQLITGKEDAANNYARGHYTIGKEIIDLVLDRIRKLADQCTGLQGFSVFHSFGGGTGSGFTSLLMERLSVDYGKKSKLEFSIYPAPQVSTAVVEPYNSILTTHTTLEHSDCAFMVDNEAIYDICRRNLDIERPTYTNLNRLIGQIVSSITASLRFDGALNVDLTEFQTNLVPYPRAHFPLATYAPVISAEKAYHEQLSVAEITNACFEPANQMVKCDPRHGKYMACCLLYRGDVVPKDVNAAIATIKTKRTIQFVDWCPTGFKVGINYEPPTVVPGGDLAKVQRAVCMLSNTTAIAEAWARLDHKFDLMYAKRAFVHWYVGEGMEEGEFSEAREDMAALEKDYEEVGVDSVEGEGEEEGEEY

SMILES	ED50 [1]	pEC50 (NCI/ADR-RES)	pEC50 (MCF7)	pEC50 (KB)	pEC50 (CCRF-CEM)
COc1ccc(C[C@H]2NC(=O)/C=C/C[C@@H]([C@H](C)[C@H]3O[C@@H]3c3ccccc3)OC(=O)[C@H](CC(C)C)OC(=O)[C@H](C)CNC2=O)cc1Cl [CRYPTOPHYCIN A]	3400 nM	10.74	11.05	–	–
CC(C)C[C@@H]1OC(=O)CCNC(=O)[C@@H](Cc2ccc(Cl)c(Cl)c2)NC(=O)/C=C/C[C@@H]([C@H](C)[C@H]2O[C@@H]2c2ccccc2)OC1=O	12600 nM	8.47	10.10	–	–
COc1ccc(C[C@H]2NC(=O)/C=C/C[C@@H]([C@H](C)[C@H]3O[C@@H]3c3ccccc3)OC(=O)[C@H](CC(C)C)OC(=O)CCNC2=O)cc1 [ARENASTATIN A]	15800 nM	9.60	9.89	11.30	9.74

Second part, led by results:

ED50 [1]	SMILES	pEC50 (NCI/ADR-RES)	pEC50 (MCF7)	pEC50 (KB)	pEC50 (CCRF-CEM)
7200 nM	CC(C)C[C@@H]1OC(=O)CCNC(=O)[C@@H](Cc2cccc(Cl)c2)NC(=O)/C=C/C[C@@H]([C@H](C)[C@H]2O[C@@H]2c2ccccc2)OC1=O	9.24	10.30	–	–
12500 nM	CC(C)C[C@@H]1OC(=O)CCNC(=O)[C@@H](Cc2ccc(Cl)cc2)NC(=O)/C=C/C[C@@H]([C@H](C)[C@H]2O[C@@H]2c2ccccc2)OC1=O	9.18	9.92	–	–
13100 nM	CC(C)C[C@@H]1OC(=O)CCNC(=O)[C@@H](Cc2ccccc2)NC(=O)/C=C/C[C@@H]([C@H](C)[C@H]2O[C@@H]2c2ccccc2)OC1=O	8.80	9.47	–	–

Reference: ChEMBL document CHEMBL1148399, “Total synthesis and antitubulin activity of c10 analogues of cryptophycin-24” (2004)
